The values that follow come from ChEMBL document CHEMBL4665666, “Discovery and characterization of trypanocidal cysteine protease inhibitors from the 'malaria box'” (Eur J Med Chem, 2019).

Molecules are shown by their SMILES. Active and inactive are the calls of the source. No cut-off for these calls is given here.

In data set [1] the target is Cruzipain (Trypanosoma cruzi) (UniProt P25779). Briefly: Inhibition of recombinant Trypanosoma cruzi cruzain at 5 uM using Z-FR-AMC as substrate preincubated for 10 mins followed by substrate addition and measured at 12 sec interval for 5 mins by fluorimetric analysis relative to control. The note with it: time 15.0 min. In outline: (§1)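 Recombinant rhodesain or cruzain (1 nM) in 0.1 M sodium acetate pH 5.5, 0.01% Triton X-100, 1 mM β-mercaptoethanol. Compound at a single concentration, either without or after 10 min enzyme pre-incubation. Inhibition is relative to DMSO, with E-64 as positive control. Done in duplicate (primary screen) or triplicate.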
Sequence of Cruzipain (Trypanosoma cruzi) (P25779 123-467 limits assumed): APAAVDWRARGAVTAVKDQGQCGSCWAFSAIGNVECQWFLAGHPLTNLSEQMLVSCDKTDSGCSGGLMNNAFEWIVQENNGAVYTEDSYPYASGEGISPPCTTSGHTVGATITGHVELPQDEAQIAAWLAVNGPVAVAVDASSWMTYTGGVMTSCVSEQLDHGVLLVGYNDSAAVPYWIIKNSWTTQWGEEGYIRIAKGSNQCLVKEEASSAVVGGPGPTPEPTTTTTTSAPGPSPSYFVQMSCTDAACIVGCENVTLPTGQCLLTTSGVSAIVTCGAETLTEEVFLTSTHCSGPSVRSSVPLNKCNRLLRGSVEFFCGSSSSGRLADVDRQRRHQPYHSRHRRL

Data set [2] has as its target Rhodesain (Trypanosoma brucei rhodesiense) (UniProt Q95PM0). As to the kind of experiment: Inhibition of recombinant Trypanosoma brucei rhodesain expressed in Pichia pastoris at 5 uM using Z-FR-AMC as substrate and measured at 12 sec interval for 5 mins without preincubation by fluorimetric analysis relative to control. In outline: as §1
Data set [3] shares this target. Briefly: Inhibition of recombinant Trypanosoma brucei rhodesain expressed in Pichia pastoris at 5 uM using Z-FR-AMC as substrate preincubated for 10 mins followed by substrate addition and measured at 12 sec interval for 5 mins by fluorimetric analysis relative to control. The note with it: time 15.0 min. In outline: as §1
In data set [4] the target is Cruzipain (Trypanosoma cruzi) (UniProt P25779). As to the kind of experiment: Inhibition of recombinant Trypanosoma cruzi cruzain at 10 uM using Z-FR-AMC as substrate and measured at 12 sec interval for 5 mins without preincubation by fluorimetric analysis relative to control. In outline:
(§2)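 Recombinant rhodesain or cruzain (1 nM) in 0.1 M sodium acetate pH 5.5, 0.01% Triton X-100, 1 mM β-mercaptoethanol. Compound at a single concentration, either without or after 10 min enzyme pre-incubation. Z-FR-AMC 2.5 µM, read at 340/440 nm every 12 s for 5 min. Inhibition is relative to DMSO, with E-64 as positive control. Done in duplicate (primary screen) or triplicate.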

Data set [5] deals with Rhodesain (Trypanosoma brucei rhodesiense) (UniProt Q95PM0). Briefly: Inhibition of recombinant Trypanosoma brucei rhodesain expressed in Pichia pastoris at 10 uM using Z-FR-AMC as substrate and measured at 12 sec interval for 5 mins without preincubation by fluorimetric analysis relative to control. In outline: as §2
Sequence of Rhodesain (Trypanosoma brucei rhodesiense) (Q95PM0 1-450): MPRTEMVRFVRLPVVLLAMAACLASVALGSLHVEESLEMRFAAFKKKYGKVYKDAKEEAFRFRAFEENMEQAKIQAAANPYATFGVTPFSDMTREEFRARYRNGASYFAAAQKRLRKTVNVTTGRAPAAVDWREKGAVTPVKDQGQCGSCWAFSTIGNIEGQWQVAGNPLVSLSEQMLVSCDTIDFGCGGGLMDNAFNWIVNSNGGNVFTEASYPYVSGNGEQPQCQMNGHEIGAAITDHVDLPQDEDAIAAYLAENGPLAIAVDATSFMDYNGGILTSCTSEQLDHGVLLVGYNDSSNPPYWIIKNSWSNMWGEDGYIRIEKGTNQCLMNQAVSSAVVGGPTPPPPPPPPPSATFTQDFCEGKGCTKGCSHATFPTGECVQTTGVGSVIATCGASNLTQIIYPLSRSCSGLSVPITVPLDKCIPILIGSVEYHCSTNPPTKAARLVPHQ
The target in data set [6] is Cruzipain (Trypanosoma cruzi) (UniProt P25779). Briefly: Inhibition of recombinant Trypanosoma cruzi cruzain at 300 uM using Z-FR-AMC as substrate and measured at 12 sec interval for 5 mins without preincubation by fluorimetric analysis relative to control. In outline:
as §2

The target is the same in data set [7]. As to the kind of experiment: Inhibition of recombinant Trypanosoma cruzi cruzain at 300 uM using Z-FR-AMC as substrate preincubated for 10 mins followed by substrate addition and measured at 12 sec interval for 5 mins by fluorimetric analysis relative to control. The note with it: time 15.0 min. In outline:
as §2

Data set [8] deals with Rhodesain (Trypanosoma brucei rhodesiense) (UniProt Q95PM0). Briefly: Inhibition of recombinant Trypanosoma brucei rhodesain expressed in Pichia pastoris at 300 uM using Z-FR-AMC as substrate preincubated for 10 mins followed by substrate addition and measured at 12 sec interval for 5 mins by fluorimetric analysis relative to control. The following applies: time 15.0 min. In outline:
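Run with no pre-incubation or with 10 min enzyme-compound pre-incubation. Fluorescence read at 340/440 nm. Concentration was set by solubility under assay conditions. Inhibition is against DMSO, with E-64 as positive control; triplicate.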

Data set [9] has as its target Cruzipain (Trypanosoma cruzi, UniProt P25779). As to the kind of experiment: Inhibition of recombinant Trypanosoma cruzi cruzain using Z-FR-AMC as substrate and measured at 12 sec interval for 5 mins without preincubation by fluorimetric analysis. In outline: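 Cruzain (recombinant, 1 nM) in 0.1 M sodium acetate pH 5.5 with 0.01% Triton X-100 and 1 mM β-mercaptoethanol; Z-FR-AMC 2.5 µM, read at 340/440 nm every 12 s for 5 min, with or without 10 min enzyme–compound pre-incubation. […] For mechanism and Ki, 0.3–20.0 µM substrate and five inhibitor levels were used, with Lineweaver-Burk plots.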

Data set [10] addresses Cruzipain (Trypanosoma cruzi) (UniProt P25779). As to the kind of experiment: Inhibition of recombinant Trypanosoma cruzi cruzain at 100 uM preincubated for 10 mins in presence of 0.1% Triton X-100 relative to control. In outline: (§3)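 To test detergent sensitivity, cruzain was pre-incubated 10 min at room temperature with compound with no Triton X-100, 0.01% or 0.1% Triton X-100. Cleavage of Z-FR-AMC was then followed at pH 5.5 in acetate buffer. Percent inhibition was compared across detergent levels.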

The target is the same in data set [11]. Briefly: Inhibition of recombinant Trypanosoma cruzi cruzain at 100 uM preincubated for 10 mins in absence of Triton X-100 relative to control. In outline: as §3
The target is the same in data set [12]. As to the kind of experiment: Inhibition of recombinant Trypanosoma cruzi cruzain at 100 uM preincubated with BSA for 5 mins followed by incubation with enzyme for 5 mins followed by substrate addition relative to control. The following applies: time 10.0 min. In outline: (§4)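 For BSA sensitivity, compound was held 5 min with BSA (2 mg/mL in 0.001% Triton X-100), then 5 min with 1 nM cruzain, before substrate was added and activity monitored. Parallel runs omitted BSA under otherwise identical conditions.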

Data set [13] has the same target. As to the kind of experiment: Inhibition of recombinant Trypanosoma cruzi cruzain at 100 uM preincubated with enzyme for 5 mins followed by substrate addition in absence of BSA relative to control. In outline: as §4
Data set [14] concerns the target cathepsin S (Homo sapiens, UniProt P25774). Briefly: Inhibition of recombinant human cathepsin S expressed in Escherichia coli at 100 uM using Z-VVR-AMC as substrate preincubated for 10 mins followed by substrate addition and measured after 15 mins by microplate reader based assay relative to control. The note with it: probe Z-VVR-AMC, in the assay text read “preincubated for 5 mins” for “preincubated for 10 mins”, time 20 min. In outline:
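Run with or without 5 min compound–enzyme pre-incubation. AMC fluorescence at 380/460 nm over 15 min. Inhibition relative to DMSO (2% final); E64 1 µM as positive control. Two independent experiments, each in triplicate.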

Data set [15] has as its target T1, cathepsin B (Rattus norvegicus, UniProt P00787). Briefly: Inhibition of rat cathepsin B at 100 uM using Z-FR-AMC as substrate measured after 15 mins without preincubation by microplate reader based assay relative to control. The following applies: probe Z-FR-AMC. In outline: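 Rat cathepsin B (20 nM) at 25°C in 100 mM sodium phosphate, 100 mM NaCl, 1 mM EDTA, 1 mM DTT, 0.01% CHAPS. Compound pre-incubated 0 or 5 min with enzyme; Z-FR-AMC 50 µM, ex 380/em 440 nm, monitored 15 min. Inhibition is versus 2% DMSO, with 1 µM E64 control. Two independent experiments in triplicate.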

For data set [16], the system named is Trypanosoma brucei rhodesiense. Briefly: Trypanocidal activity against Trypanosoma brucei rhodesiense STI B900 assessed as reduction in parasite viability. The data set is classed as functional, organism-based.
Data set [17] relates to Trypanosoma cruzi. As to the kind of experiment: Trypanocidal activity against Trypanosoma cruzi Y strain trypomastigotes infected in C57BL/6 mouse peritoneal macrophage assessed as reduction in number of trypomastigotes release at 50 uM and measured after day 3 to day 11 post-infection by Neubauer chamber method. The note with it: time 11.0 day. It counts as functional, organism-based. In outline: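 Thioglycolate-elicited peritoneal macrophages from female C57BL/6 mice, 2 × 10^5/well, infected 2 h at 37°C with Y strain trypomastigotes at 5:1 (parasite:cell) and washed. They were then held with compound (3.125–50 µM) or IFN-γ 100 ng/mL. Trypomastigotes released into the supernatant were counted in a Neubauer chamber at several days after infection. Three independent experiments, each in triplicate.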

Data set [18] has as its target T1, cathepsin B. As to the kind of experiment: Inhibition of rat cathepsin B at 100 uM using Z-FR-AMC as substrate preincubated for 5 mins followed by substrate addition and measured after 15 mins by microplate reader based assay relative to control. The note with it: probe Z-FR-AMC.

T1 sequence (P00787 whole entry): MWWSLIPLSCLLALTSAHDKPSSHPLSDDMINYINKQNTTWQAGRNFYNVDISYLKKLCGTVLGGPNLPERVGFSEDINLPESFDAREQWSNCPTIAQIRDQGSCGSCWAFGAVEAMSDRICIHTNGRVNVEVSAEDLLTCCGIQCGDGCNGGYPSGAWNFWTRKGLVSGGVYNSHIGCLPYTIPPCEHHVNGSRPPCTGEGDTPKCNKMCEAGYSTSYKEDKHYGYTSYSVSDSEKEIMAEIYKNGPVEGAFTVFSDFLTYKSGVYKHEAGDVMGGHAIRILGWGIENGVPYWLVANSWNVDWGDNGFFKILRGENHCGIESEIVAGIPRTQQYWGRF
Sequence of cathepsin S (P25774 whole entry): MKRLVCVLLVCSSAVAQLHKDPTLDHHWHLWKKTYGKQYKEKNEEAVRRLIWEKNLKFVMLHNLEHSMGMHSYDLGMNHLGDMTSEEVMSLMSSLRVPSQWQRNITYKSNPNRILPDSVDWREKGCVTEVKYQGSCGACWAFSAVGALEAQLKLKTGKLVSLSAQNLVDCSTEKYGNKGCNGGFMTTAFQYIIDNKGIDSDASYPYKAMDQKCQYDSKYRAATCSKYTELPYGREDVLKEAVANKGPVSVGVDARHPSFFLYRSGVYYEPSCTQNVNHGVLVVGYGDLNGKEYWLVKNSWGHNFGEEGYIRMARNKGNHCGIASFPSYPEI
Sequence of Cruzipain (P25779 whole entry): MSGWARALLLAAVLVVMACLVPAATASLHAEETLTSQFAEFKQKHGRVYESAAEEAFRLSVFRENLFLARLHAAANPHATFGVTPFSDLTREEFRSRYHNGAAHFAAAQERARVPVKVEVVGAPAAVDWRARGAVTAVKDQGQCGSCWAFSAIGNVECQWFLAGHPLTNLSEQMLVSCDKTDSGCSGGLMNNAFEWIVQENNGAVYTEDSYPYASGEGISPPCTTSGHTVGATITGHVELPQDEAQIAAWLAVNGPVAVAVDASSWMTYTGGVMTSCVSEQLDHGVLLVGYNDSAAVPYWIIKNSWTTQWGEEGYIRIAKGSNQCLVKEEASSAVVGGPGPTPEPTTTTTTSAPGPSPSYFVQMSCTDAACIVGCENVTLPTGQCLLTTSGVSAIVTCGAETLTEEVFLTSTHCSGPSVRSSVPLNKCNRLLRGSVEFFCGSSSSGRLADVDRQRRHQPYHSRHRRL

For orientation: inhibition means the change of the read-out against control, counted positive when it falls. The IC50 is the point on the concentration scale where inhibition reaches its midpoint. For `Cl.Cl.Clc1cc(Br)ccc1-c1ccc(CNCC2CCNCC2)o1`, the inhibition in [1] was 56.7%; in data set [2], 31.3%; in data set [3], 49.6%; in [4], 25%; in data set [5] it was 10%; in [6] it was 78%. Further, the inhibition in data set [7] turned out to be 84%; in data set [8] it was 75%; in data set [10] it was 76.7%; in data set [11], 96.8%; in data set [12] it was 90.1%; in data set [13], 86.2%. In addition, the results for the IC50 in [9] and in [16] were 26 µM and 100 nM, respectively. Besides, the inhibition at 0.25 h, 100 µM turned out to be 29.8% in [14], 1.3% in [15] and 3.2% in data set [18]. Further, the outcome in data set [17] was Active.

As for `Cn1c(=O)n(C)c2cc(CNCCNc3ccnc4cc(Cl)ccc34)ccc21`, the inhibition in [1] was 79.7%; in data set [2], 47.7%; in data set [3] it was 81.4%; in data set [4], 13%; in data set [5], 10%; in data set [6] it was 75%. The inhibition in data set [7] was 80%; in [8] it was 71%; in data set [10] it was 56.4%; in data set [11] it was 64.5%; in data set [12], 87.8%; in [13] it was 62.1%. The IC50 was 145 µM in data set [9] and 400 nM in [16]. For the same compound, the inhibition at 0.25 h, 100 µM in data set [14] is 8.4%; in [15], 9.9%; in data set [18], 11.7%. In data set [17], the result was Active.
